Series [1] addresses T1, C-C chemokine receptor type 3 (Homo sapiens, UniProt P51677).
T1 sequence (P51677 whole entry): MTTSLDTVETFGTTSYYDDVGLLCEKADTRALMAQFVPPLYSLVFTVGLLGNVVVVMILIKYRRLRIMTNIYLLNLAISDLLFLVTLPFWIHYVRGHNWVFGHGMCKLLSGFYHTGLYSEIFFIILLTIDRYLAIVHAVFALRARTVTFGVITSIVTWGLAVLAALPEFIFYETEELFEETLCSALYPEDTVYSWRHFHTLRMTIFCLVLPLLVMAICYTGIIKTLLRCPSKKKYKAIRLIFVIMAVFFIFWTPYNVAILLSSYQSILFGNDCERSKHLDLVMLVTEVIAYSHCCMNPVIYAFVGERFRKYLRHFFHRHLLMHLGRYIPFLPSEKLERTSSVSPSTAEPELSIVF
In words: Displacement of [125I]eotaxin from human CCR3 receptor expressed in CHO cells. In kind it is cell-based.

For a further series, the target named is Cytochrome P450 2D6 (Homo sapiens, UniProt P10635).
In series [2] the target is T2, C-C chemokine receptor type 3 (Homo sapiens) (UniProt P51677).
T2 sequence (whole entry): T1 sequence (P51677 whole entry)
Put plainly: Displacement of [125I]eotaxin from human CCR3 receptor expressed in CHO cells at 0.3 uM. It is filed as cell-based. In general terms: Loss of bound radioactivity is the signal in a displacement assay; it reports binding, not function.

Series [3] in a line: Bioavailability in mouse at 10 mg/kg, po. The following applies: in vivo. It is filed as ADME, organism-based.
Series [4] can be described thus: Cmax in mouse at 10 mg/kg, po. Further details: dose 10 mg/kg, route oral. It is filed as ADME, organism-based. To be noted: in vivo.
A short description of series [5]: AUC in mouse at 10 mg/kg, po. It is filed as ADME, organism-based. To be noted: plasma. Also noted: dose 10 mg/kg, route oral.
Series [6] can be described thus: Bioavailability in rat at 50 mg/kg, po. It is filed as ADME, organism-based. The following applies: in vivo.
Series [7] is described as follows: Cmax in rat at 50 mg/kg, po. It is filed as ADME, organism-based. Also noted: dose 50 mg/kg, route oral. The following applies: in vivo.
A short description of series [8]: AUC in rat at 50 mg/kg, po. Also noted: dose 50 mg/kg, route oral. The following applies: plasma. In kind it is ADME, organism-based.
Series [9] in a line: Bioavailability in dog at 10 mg/kg, po. In kind it is ADME, organism-based, Canis lupus familiaris. The following applies: in vivo.
Series [10] in a line: Cmax in dog at 10 mg/kg, po. In kind it is ADME, organism-based, Canis lupus familiaris. Also noted: dose 10 mg/kg, route oral. To be noted: in vivo.
The nature of series [11]: AUC in dog at 10 mg/kg, po. It is filed as ADME, organism-based, Canis lupus familiaris. Also noted: dose 10 mg/kg, route oral. The following applies: plasma.
Series [12] is described as follows: Bioavailability in chimpanzee at 2 mg/kg, po. In kind it is ADME, organism-based, Pan troglodytes. To be noted: in vivo.
Series [13] is described as follows: Cmax in chimpanzee at 2 mg/kg, po. In kind it is ADME, organism-based, Pan troglodytes. Further details: dose 2 mg/kg, route oral. The following applies: in vivo.
Series [14] in a line: AUC in chimpanzee at 2 mg/kg, po. The following applies: plasma. Further details: dose 2 mg/kg, route oral. It is filed as ADME, organism-based, Pan troglodytes.
Series [15] deals with T1, C-C chemokine receptor type 3. In words: Antagonist activity at human CCR3 receptor in human eosinophil assessed as inhibition of eotaxin-stimulated intracellular calcium flux. It is filed as functional, cell-based. Background: Calcium assays in cells follow changes in intracellular calcium, usually with a dye or a luminescent sensor.
The nature of series [16]: Bioavailability in cynomolgus monkey at 10 mg/kg, po. To be noted: in vivo. It is filed as ADME, organism-based, Macaca fascicularis.
Series [17] can be described thus: Cmax in cynomolgus monkey at 10 mg/kg, po. It is filed as ADME, organism-based, Macaca fascicularis. Further details: dose 10 mg/kg, route oral. To be noted: in vivo.
The nature of series [18]: AUC in cynomolgus monkey at 10 mg/kg, po. To be noted: plasma. It is filed as ADME, organism-based, Macaca fascicularis. Further details: dose 10 mg/kg, route oral.
The test system of the next series is Cynomolgus monkey. Put plainly: Reduction of eosinophilia in Ascaris suum-challenged cynomolgus monkey at 5 mg/kg, po bid 2 hrs administered before pathogen challenge after 10 hrs. In kind it is functional, Macaca fascicularis. Also noted: scale not given: the % may be the effect or the level left. The essentials:
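Cross-over design in five cynomolgus monkeys given vehicle or compound orally at 5 mg/kg b.i.d., 2 h before and 10 h after Ascaris suum aerosol challenge. Bronchoalveolar lavage was done 24 h after challenge and eosinophils were counted. Trough plasma levels were measured.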

A short description of series [19]: Metabolic stability assessed as clearance in human liver microsomes. It is filed as ADME, Microsome. Background: Microsomes from liver hold many membrane-bound enzymes, among them those of drug oxidation.

For orientation: IC50 means the point on the concentration scale where inhibition reaches its midpoint. Usually bioavailability stands for the share of a dose that reaches the circulation, judged against a reference dose that is usually intravenous. By Cmax is commonly meant the maximum level reached in the sampled fluid or tissue. In general, AUC refers to concentration integrated over time.

Sequence of Cytochrome P450 2D6 (P10635 whole entry): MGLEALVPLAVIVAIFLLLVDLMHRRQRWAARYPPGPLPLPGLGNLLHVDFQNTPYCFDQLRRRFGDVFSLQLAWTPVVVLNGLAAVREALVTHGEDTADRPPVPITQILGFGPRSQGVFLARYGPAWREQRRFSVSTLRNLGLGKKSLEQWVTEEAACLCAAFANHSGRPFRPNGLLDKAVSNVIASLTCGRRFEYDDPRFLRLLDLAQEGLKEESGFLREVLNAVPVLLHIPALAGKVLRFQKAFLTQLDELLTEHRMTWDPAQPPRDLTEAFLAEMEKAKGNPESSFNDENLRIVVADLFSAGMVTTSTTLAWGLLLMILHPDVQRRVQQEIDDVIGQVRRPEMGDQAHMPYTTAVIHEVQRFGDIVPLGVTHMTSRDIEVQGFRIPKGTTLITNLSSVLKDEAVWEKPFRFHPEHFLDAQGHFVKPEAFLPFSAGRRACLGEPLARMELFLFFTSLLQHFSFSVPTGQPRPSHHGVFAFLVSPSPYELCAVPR

Take `CCc1cc(NC(=O)NCCCN2CCC[C@@H](Cc3ccc(F)cc3)C2)cc(-c2nnnn2C)c1`: the IC50 in series [1] came out at 1 nM.
As for `CC(=O)c1cc(NC(=O)N[C@@H](C)CCN2CCC[C@@H](Cc3ccc(F)cc3)C2)cc(C(C)=O)c1`, the IC50 in series [1] worked out at 5.8 nM.
Compound `C[C@H](CCN1CCC[C@@H](Cc2ccc(F)cc2)C1)NC(=O)Nc1cc(Br)cc(-c2nnnn2C)c1` returned a 50% inhibitory concentration (IC50) in [1] of 1.7 nM.
`O=C(NCCCN1CCC[C@@H](Cc2ccc(F)cc2)C1)Nc1cc(-n2cccn2)cc(-n2cccn2)c1`: the IC50 in series [1] worked out at 1.6 nM; at Cytochrome P450 2D6, 2800 nM.
Compound `CC(=O)c1cc(NC(=O)N[C@H](C)CCN2CCC[C@@H](Cc3ccc(F)cc3)C2)cc(C(C)=O)c1` came in with an IC50 in series [1] of 2.7 nM.
The compound `CC(=O)c1cc(NC(=O)N[C@H](C)CCN2CCC[C@@H](Cc3ccc(F)cc3)C2)cc(-c2nnnn2C)c1` displayed an IC50 in [1] of 1.5 nM.
`C[C@H](CCN1CCC[C@@H](Cc2ccc(F)cc2)C1)NC(=O)Nc1cc(-n2ccnn2)cc(-n2ccnn2)c1` returned an IC50 in series [1] of 2 nM.
On to `C[C@H](CCN1CCC[C@@H](Cc2ccc(F)cc2)C1)NC(=O)Nc1cc(-n2cccn2)cc(-n2cccn2)c1`, for which the values for the IC50 (in [1]; on Cytochrome P450 2D6) were 1.7 nM and 3000 nM, respectively.
For the compound `C[C@@H](CC(=O)N1CCC[C@@H](Cc2ccc(F)cc2)C1)NC(=O)Nc1cccc(-c2nnnn2C)c1`, in series [2], the Activity amounted to 37%. Further, at Cytochrome P450 2D6, the IC50 was greater than 100000 nM.
`C[C@H](CCN1CCC[C@@H](Cc2ccc(F)cc2)C1)NC(=O)Nc1cccc(-c2nnnn2C)c1` showed an IC50 in [1] of 1.3 nM.
As to `CC(C)c1cc(NC(=O)N[C@H](C)CCN2CCC[C@@H](Cc3ccc(F)cc3)C2)cc(-c2nnnn2C)c1`, in series [1], the IC50 worked out at 2.6 nM.
As to `C[C@@H](NC(=O)Nc1cccc(-c2nnnn2C)c1)[C@@H](O)CN1CCC[C@@H](Cc2ccc(F)cc2)C1`, the bioavailability in series [3] stood at 57%; in series [6], 45%; in [9], 17%; in series [12], 16%; in [16], 19%. Further, the highest concentration (Cmax) in [4] came to 1540 nM; in [7] it was 3170 nM; in series [10] it was 926 nM; in [13], 173 nM; in series [17], 561 nM. Moreover, the AUC in series [5] came out at 3.15 µM·h; in [8], 21.3 µM·h; in series [11], 2.74 µM·h; in [14], 0.639 µM·h; in [18] it was 1.05 µM·h. Moreover, the values for the IC50 (in [15]; against Cytochrome P450 2D6) were 0.87 nM and 2600 nM, respectively. The same compound yielded an Activity with Cynomolgus monkey of 82%.
With `CC[C@H](CCN1CCC[C@@H](Cc2ccc(F)cc2)C1)NC(=O)Nc1cc(-c2nnnn2C)cc(C(C)(C)O)c1`, the IC50 amounted to 2.4 nM in [1] and 8200 nM against Cytochrome P450 2D6. Besides, the CLhep predicted in series [19] is 15 mL/min/kg.
Consider `CCc1cc(NC(=O)N[C@H](C)[C@H](CN2CCC[C@@H](Cc3ccc(F)cc3)C2)N(C)C)cc(-c2nnnn2C)c1`, for which the IC50 in [1] was 0.5 nM.
Regarding `C[C@@H](CCN1CCC[C@@H](Cc2ccc(F)cc2)C1)NC(=O)Nc1cccc(-c2nnnn2C)c1`, in series [1], the IC50 turned out to be 4 nM.
Consider `CCC[C@H](CCN1CCC[C@@H](Cc2ccc(F)cc2)C1)NC(=O)Nc1cc(-c2nnnn2C)cc(C(C)(C)O)c1`, for which the figures for the IC50 (in [1]; on Cytochrome P450 2D6) were 1.5 nM and 1000 nM, respectively. In addition, the CLhep predicted in series [19] is 17 mL/min/kg.
Turning to `Cc1cc(NC(=O)N[C@H](C)CCN2CCC[C@@H](Cc3ccc(F)cc3)C2)cc(-c2nnnn2C)c1`, in series [1], the IC50 amounted to 1.2 nM.
Compound `CCc1cc(NC(=O)N[C@H](C)CCN2CCC[C@@H](Cc3ccc(F)cc3)C2)cc(-c2nnnn2C)c1` registered an IC50 in [1] of 2 nM.
As to `C[C@H](CCN1CCC[C@@H](Cc2ccc(F)cc2)C1)NC(=O)Nc1cc(-c2nnnn2C)cc(C(C)(C)O)c1`, the IC50 in series [1] was 0.7 nM. Besides, the CLhep predicted in [19] was 12 mL/min/kg.
Regarding `C[C@H](CC(=O)N1CCC[C@@H](Cc2ccc(F)cc2)C1)NC(=O)Nc1cccc(-c2nnnn2C)c1`, the IC50 in [1] came to 4.2 nM; at Cytochrome P450 2D6 it was 4400 nM.
`CC(C)c1cc(NC(=O)NCCCN2CCC[C@@H](Cc3ccc(F)cc3)C2)cc(-c2nnnn2C)c1` returned an IC50 in series [1] of 2.6 nM.

Values taken from ChEMBL document CHEMBL1142350, “From rigid cyclic templates to conformationally stabilized acyclic scaffolds. Part I: the discovery of CCR3 antagonist development candidate BMS-639623 with picomolar inhibition potency against eosinophil chemotaxis” (Bioorg Med Chem Lett, 2008).
